Results from paper PMC4512239 (Clinical cancer research : an official journal of the …, 2015).

How the values were obtained:
p-4EBP1 = p-4EBP1 immunohistochemistry in pre- and post-treatment tumor biopsies; format: in vivo, human; settings: 50 mg BD, post-treatment vs pre-treatment, mean H score
Method in brief: (§1)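 Paired tumor biopsies taken before treatment and on days 8-15 of continuous oral twice-daily dosing, in a subset of expansion-cohort patients with advanced solid tumors. Patients fasted (water allowed) 2 h before and 1 h after each dose. Markers were scored by immunohistochemistry on post-treatment versus pre-treatment samples.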

p-AKT = p-AKT immunohistochemistry in pre- and post-treatment tumor biopsies; format: in vivo, human; settings: 50 mg BD
Method in brief: as §1

advanced solid tumors = assay: disease response by RECIST 1.1; format: in vivo, human; settings: one each with ovarian and endometrial cancer
[1] = [14C]-AZD2014 metabolism and excretion after a single dose in rats; format: in vivo
p-4EBP1 in PBMNCs = assay: p-4EBP1 in peripheral blood mononuclear cells by flow cytometry; format: in vivo, human
CYP isozymes = assay: metabolism in human hepatocytes and heterologously expressed CYP isozymes; format: in vitro ADME
m-TORC1/2 = settings: ATP competitive m-TORC1/2 inhibitor; cited from earlier work
SUVmax of tumors = assay: FDG PET scans at baseline and day 8; format: in vivo, human; settings: Part B, 50 mg BD, paired FDG PET scans
MCF7 xenograft models = assay: MCF7 xenograft growth inhibition; format: in vivo

For CNC(=O)c1cccc(-c2ccc3c(N4CCOC[C@@H]4C)nc(N4CCOC[C@@H]4C)nc3n2)c1 [AZD2014], the “paired biopsy samples with a reduction of p-4EBP1 levels” value (p-4EBP1) was 3/7, the “induction of phosphorylation of AKT in post-treatment biopsies” value (p-AKT) was “no instances of induction of phosphorylation of AKT were seen” and the “paired biopsy samples with a reduction of p-AKT levels” value (p-AKT; post-treatment vs pre-treatment, mean H score) was 3/4. The “patients with prolonged stable disease on treatment for more than one year” value (advanced solid tumors) was “two patients”, the “faecal excretion, % of dosed radioactivity” value [1] was ~85% and the “urinary excretion, % of dosed radioactivity” value [1] was “approximately 2%”. The “mean % change from baseline in p-4EBP1” value (p-4EBP1 in PBMNCs; 50 mg, 24 hours (12 hours after the 2nd BD dose)) was −21%, the “mean % change from baseline in p-4EBP1” value (p-4EBP1 in PBMNCs; single 50 mg dose, 6-8 hours) was ~−41% and the “metabolising CYP isozymes” value (CYP isozymes) was “primarily metabolised by CYP 3A5 and 2C8 with some contribution from 3A4”. The IC50 (m-TORC1/2) was 2.81 nM, the “patients attaining a partial response (30% reduction in SUVmax)” value (SUVmax of tumors) was 3/11 and the “patients with a reduction of SUVmax” value (SUVmax of tumors) was 8/11. For the same compound, the “total growth inhibition (TGI)” value (MCF7 xenograft models; 4500 nM.h free weekly AUC) was > 70% and the “total growth inhibition (TGI)” value (MCF7 xenograft models; 17000 nM.h free weekly AUC) was ≥ 100%.
